Test results as given in ChEMBL document CHEMBL1129428 (J Med Chem, 1996).

Tests used:
Mus musculus [1] = experiment: Anticonvulsant activity after intraperitoneal injection into mice by using MES screen test after 0.5 hr; type: functional
Mus musculus [2] = experiment: Anticonvulsant activity after intraperitoneal injection into mice measured in a maximal electroshock scree (MES) screen; type: functional
Mus musculus [3] = experiment: Anticonvulsant activity after intraperitoneal injection into mice by using scPTZ screen test after 4 hr; type: functional
Rattus norvegicus [4] = experiment: Compound was tested for anticonvulsant activity after Oral Administration into Rats by using MES screen test after 0.25h,dose 12.5 mg/kg; No activity was demonstarted; type: functional, organism-based; design: dose 12.5 mg/kg
Procedure, shortened: (§1)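 Rats received the compound orally. […] Rats were tested in the MES screen at 0.25, 0.5, 1, 2 and 4 h. Each value is the number of rats protected out of 4. The test followed NINDS procedures.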

Rattus norvegicus [5] = experiment: Compound was tested for anticonvulsant activity after Oral Administration into Rats by using MES screen test after 2h.,dose 12.5 mg/kg; number of rats out of four which were protected; type: functional; procedure, shortened: as §1
Rattus norvegicus [6] = experiment: Compound was tested for anticonvulsant activity after Oral Administration into Rats by using MES screen test after 4h,dose 12.5 mg/kg; No activity was demonstarted; type: functional, organism-based; design: dose 12.5 mg/kg; procedure, shortened: as §1
Rattus norvegicus [7] = experiment: Compound was tested for anticonvulsant activity after Oral Administration into Rats by using MES screen test after 0.5h,dose 12.5 mg/kg; No activity was demonstarted; type: functional, organism-based; design: dose 12.5 mg/kg; procedure, shortened: as §1
Rattus norvegicus [8] = experiment: Compound was tested for anticonvulsant activity after Oral Administration into Rats by using MES screen test after 1h,dose 12.5 mg/kg; number of rats out of four which were protected; type: functional; procedure, shortened: as §1
Mus musculus [9] = experiment: Anticonvulsant activity after intraperitoneal injection into mice by using scPTZ screen after 0.5 hr; type: functional
Mus musculus [10] = experiment: Toxicity after intraperitoneal injection into mice by using toxicity screen test after 0.5 hr; type: organism-based; conditions: in vivo, ip
Procedure, shortened: (§2)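 Mice injected intraperitoneally at 30, 100 and 300 mg/kg and examined 0.5 and 4 h afterwards. Each entry is the minimum dose giving activity (MES protection, scPTZ protection, or rotorod failure for neurotoxicity) in half or more of the mice. Activity is called absent if nothing occurs at 300 mg/kg.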

Mus musculus [11] = experiment: Compound was tested for toxicity after intraperitoneal injection into mice by using toxicity screen test after 4 hr; type: organism-based; conditions: in vivo, ip; procedure, shortened: as §2
Rattus norvegicus [12] = experiment: Compound was tested for anticonvulsant activity after Oral Administration into Rats by using MES screen test after 4h,dose 12.5 mg/kg; number of rats out of four which were protected; type: functional; procedure, shortened: as §1
Rattus norvegicus [13] = experiment: Anticonvulsant activity after oral administration into rats; type: functional; design: concentration or dose not given beside the values
Rattus norvegicus [14] = experiment: Compound was tested for anticonvulsant activity after Oral Administration into rat by using MES screen test after 2 hr dose 12.5 mg/kg; type: functional
[15] = Compound was tested for toxicity after intraperitoneal injection into mice by using neurotoxicity screen test after 0.5 hr; conditions: mouse, in vivo, ip
[16] = Compound was tested for toxicity after oral administration in rat by using neurotoxicity screen test after 0.25-24 hr; type: organism-based; conditions: in vivo
Procedure, shortened: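 Rat neurotoxicity after oral dosing, observed at 0.25, 0.5, 1, 2, 4, 6, 8 and 24 h (8 h omitted for one compound).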

Mus musculus [17] = experiment: Compound was tested for anticonvulsant activity after intraperitoneal injection into mice by using scPTZ screen test after 1 hr; type: functional; conditions: ip
Procedure, shortened: (§3)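 Quantitative intraperitoneal mouse testing in the MES, scPTZ or rotorod neurotoxicity screens at the peak time given for each compound (0.25–2 h). ED50 or TD50 reported in mg/kg with 95% CI and slope (SE).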

Mus musculus [18] = experiment: Compound was tested for anticonvulsant activity after intraperitoneal injection into mice by using MES screen test after 4 hr; type: functional; conditions: ip; procedure, shortened: as §2
Mus musculus [19] = experiment: Compound was tested for anticonvulsant activity after intraperitoneal injection into mice by using scPTZ screen test after 4 hr; type: functional; conditions: ip; procedure, shortened: as §2
[20] = Compound was tested for toxicity after intraperitoneal injection into mice by using neurotoxicity screen test after 4 hr; type: organism-based; conditions: mouse, in vivo, ip; procedure, shortened: as §2
Rattus norvegicus [21] = experiment: Compound was tested for anticonvulsant activity after Oral Administration into rat by using MES screen test at 4 hr; type: functional
Procedure, shortened: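 Rats dosed orally, typically at 50 mg/kg first, then mostly 12.5 mg/kg (some compounds at 30 mg/kg), and tested by maximal electroshock. Four rats per compound, scored at 0.25, 0.5, 1, 2 and 4 h as the number of rats protected out of 4.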

Rattus norvegicus [22] = experiment: Compound was tested for anticonvulsant activity after Oral Administration into Rats by using MES screen test after 2h,dose 12.5 mg/kg; number of rats out of four which were protected; type: functional; procedure, shortened: as §1
Rattus norvegicus [23] = experiment: Compound was tested for anticonvulsant activity after Oral Administration into Rats by using MES screen test after 4h,dose 15 mg/kg; number of rats out of four which were protected; type: functional; procedure, shortened: as §1
Rattus norvegicus [24] = experiment: Compound was tested for anticonvulsant activity after Oral Administration into Rats by using MES screen test after 0.25h,dose 15 mg/kg; No activity was demonstarted; type: functional, organism-based; design: dose 15 mg/kg; procedure, shortened: as §1
Rattus norvegicus [25] = experiment: Compound was tested for anticonvulsant activity after Oral Administration into Rats by using MES screen test after 0.5h,dose 15 mg/kg; No activity was demonstarted; type: functional, organism-based; design: dose 15 mg/kg; procedure, shortened: as §1
Rattus norvegicus [26] = experiment: Compound was tested for anticonvulsant activity after Oral Administration into Rats by using MES screen test after 1h,dose 15 mg/kg; number of rats out of four which were protected; type: functional; procedure, shortened: as §1
Rattus norvegicus [27] = experiment: Compound was tested for anticonvulsant activity after Oral Administration into Rats by using MES screen test after 2h,dose 15 mg/kg; number of rats out of four which were protected; type: functional; procedure, shortened: as §1
Mus musculus [28] = experiment: Compound was tested for anticonvulsant activity after intraperitoneal injection into mice by using MES screen test after 1h,dose 12.50 mg/kg; type: functional; conditions: ip
[29] = Compound was tested for toxicity after intraperitoneal injection into mice by using neurotoxicity screen test after 2 hr; type: organism-based; conditions: mouse, in vivo, ip; procedure, shortened: as §3
Rattus norvegicus [30] = experiment: Compound was tested for anticonvulsant activity after Oral Administration into Rats by using MES screen test after 0.25h,dose 12.5 mg/kg; number of rats out of four which were protected; type: functional; procedure, shortened: as §1
Rattus norvegicus [31] = experiment: Compound was tested for anticonvulsant activity after Oral Administration into Rats by using MES screen test after 2h,dose 12.5 mg/kg; No activity was demonstarted; type: functional, organism-based; design: dose 12.5 mg/kg; procedure, shortened: as §1
[32] = Protection index = TD50/ED50 (MES); conditions: mouse, in vivo; read-out: PI

SMILES: NC(=O)N/N=C\c1ccc(OCc2ccccc2)cc1
- Dose (Mus musculus [1]): 300 mg/kg
- Dose (Mus musculus [2]): 300 mg/kg
- Dose (Mus musculus [3]): 100 mg/kg
- Activity (Rattus norvegicus [4]): No activity
- Activity (Rattus norvegicus [5]): 1
- Activity (Rattus norvegicus [6]): No activity
- Activity (Rattus norvegicus [7]): No activity
- Activity (Rattus norvegicus [8]): 1

SMILES: NC(=O)N/N=C/c1ccc(Oc2cc(F)ccc2F)cc1
- Dose (Mus musculus [1]): 100 mg/kg
- Dose (Mus musculus [2]): 300 mg/kg
- Dose (Mus musculus [9]): 100 mg/kg
- Dose (Mus musculus [10]): 300 mg/kg
- Dose (Mus musculus [11]): 300 mg/kg
- Activity (Rattus norvegicus [4]): No activity
- Activity (Rattus norvegicus [12]): 1
- Activity (Rattus norvegicus [13]): 1
- Activity (Rattus norvegicus [8]): 1
- ED50 (Rattus norvegicus [14]): 11.4 mg/kg

SMILES: O=C1NC(=O)C(c2ccccc2)(c2ccccc2)N1 [PHENYTOIN]
- Dose (Mus musculus [1]): 30 mg/kg
- Dose (Mus musculus [2]): 30 mg/kg
- Dose (Mus musculus [10]): 100 mg/kg
- Dose (Mus musculus [11]): 100 mg/kg
- TD50 at 0.5 h [15]: 41.2 mg/kg
- TD50 [16]: > 500 mg/kg
- ED50 (Mus musculus [17]): > 50 mg/kg

SMILES: CC(C)(C)c1ccc(Oc2ccc(/C=N\NC(N)=O)cc2)cc1
- Dose (Mus musculus [1]): 100 mg/kg
- Dose (Mus musculus [2]): 30 mg/kg
- Dose (Mus musculus [3]): 100 mg/kg
- Dose (Mus musculus [10]): 100 mg/kg
- Dose (Mus musculus [11]): 100 mg/kg
- ED50 (Mus musculus [18]): 8.87 mg/kg
- ED50 (Mus musculus [19]): > 150 mg/kg
- TD50 at 4 h [20]: 106 mg/kg
- Activity (Rattus norvegicus [4]): No activity
- Activity (Rattus norvegicus [12]): 4
- Activity (Rattus norvegicus [7]): No activity
- Activity (Rattus norvegicus [8]): 4
- ED50 (Rattus norvegicus [21]): 1.68 mg/kg
- TD50 [16]: > 500 mg/kg
- Activity (Rattus norvegicus [22]): 4

SMILES: CCC(C)(C)c1ccc(Oc2ccc(/C=N/NC(N)=O)cc2)cc1
- Dose (Mus musculus [1]): 300 mg/kg
- Activity (Rattus norvegicus [23]): 4
- Activity (Rattus norvegicus [24]): No activity
- Activity (Rattus norvegicus [25]): No activity
- Activity (Rattus norvegicus [26]): 2
- Activity (Rattus norvegicus [27]): 3

SMILES: Cc1ccc(C)c(Oc2ccc(/C=N/NC(N)=O)cc2)c1
- Dose (Mus musculus [1]): 100 mg/kg
- Dose (Mus musculus [2]): 100 mg/kg
- Dose (Mus musculus [9]): 30 mg/kg
- Dose (Mus musculus [3]): 300 mg/kg
- Dose (Mus musculus [11]): 300 mg/kg
- ED50 (Mus musculus [28]): 34.7 mg/kg
- TD50 at 2 h [29]: 356 mg/kg
- Activity (Rattus norvegicus [6]): No activity
- Activity (Rattus norvegicus [30]): 1
- Activity (Rattus norvegicus [7]): No activity
- Activity (Rattus norvegicus [8]): 1
- Activity (Rattus norvegicus [31]): No activity
- selectivity ratio [32]: 10.3
